Active and inactive are the calls of the source. No cut-off for these calls is given here.
Experiments:
[1] = test system: HT-29; assay: Inhibition of Wnt signaling in human HT29 cells assessed as inhibition of beta-catenin-mediated Tcf/Lef transcriptional activity after 24 hrs by dual luciferase reporter gene assay relative to control; type: cell-based; conditions: HT-29, 24 h
[2] = test system: HT-29; assay: Antiproliferative activity against human HT-29 cells after 72 hrs by MTT assay; type: functional; conditions: HT-29, 72 h
Outline: (§1)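 Cells grown in DMEM with 10% FBS, penicillin G, streptomycin and L-glutamine, seeded 7 x 10^3 per well, left 24 h, then exposed to scalar concentrations in complete medium for 72 h at 37 °C, 5% CO2. Viability read by MTT; IC50 taken as the concentration giving 50% inhibition of proliferation.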

[3] = test system: HepG2; assay: Antiproliferative activity against human HepG2 cells after 72 hrs by MTT assay; type: functional; conditions: HepG2, 72 h; outline: as §1
[4] = test system: A549; assay: Antiproliferative activity against human A549 cells after 72 hrs by MTT assay; type: functional; conditions: A549, 72 h; outline: as §1
[5] = test system: LoVo; assay: Antiproliferative activity against human LoVo cells after 72 hrs by MTT assay; type: functional; outline: as §1
[6] = test system: HT-29; assay: Inhibition of Wnt/beta-catenin signaling in human HT29 cells assessed as […] in axin2 mRNA expression at 25 uM after 24 hrs by quantitative real-time PCR assay; type: cell-based
Outline: (§2)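 Total RNA was extracted with TRIzol from HT-29 cells treated for 24 h. Transcripts were measured by real-time RT-PCR with GUS as the reference gene, and expression was expressed relative to untreated cells.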

[7] = test system: HT-29; assay: Inhibition of Wnt signaling in human HT29 cells assessed as inhibition of beta-catenin-mediated Tcf/Lef transcriptional activity at 25 uM after 24 hrs by dual luciferase reporter gene assay relative to control; type: cell-based
Outline: (§3)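 HT-29 cells (1.4 x 10^4) were co-transfected with 1 µg BAT-LUX, which carries 7 TCF sites and the siamois promoter driving firefly luciferase, plus 1 µg Renilla vector. Cells were then treated at 37 °C for 24 h, with or without the GSK-3β inhibitor LiCl. Dual-Glo readout; values are the mean firefly/Renilla ratio.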

[8] = test system: HT-29; assay: Inhibition of Wnt signaling in human HT29 cells assessed as inhibition of beta-catenin-mediated Tcf/Lef transcriptional activity at 25 uM after 24 hrs by dual luciferase reporter gene assay relative to control in presence of GSK-3beta inhibitor LiCl; type: cell-based; outline: as §3
[9] = test system: HT-29; assay: Inhibition of Wnt/beta-catenin signaling in human HT29 cells assessed as […] protein level at 25 uM after 24 hrs by Western blot analysis; type: cell-based
Outline: (§4)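 After 24 h exposure, HT-29 cells were washed in cold PBS, lysed on ice for 30 min and cleared at 15 000 g, 4 °C. 10 µg protein was run on 12% SDS-PAGE and transferred to PVDF. Blots were probed with specific primary antibodies, then peroxidase-labelled secondaries, and developed by ECL. β-actin re-probing served as the loading control.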

[10] = test system: HT-29; assay: Inhibition of Wnt/beta-catenin signaling in human HT29 cells assessed as GSK3-beta dephosphorylation at Ser21/Ser9 residues at 25 uM after 24 hrs by Western blot analysis; type: cell-based; outline: as §4
[11] = test system: HT-29; assay: Inhibition of Wnt signaling in human HT29 cells assessed as increase in cytoplasmic beta-catenin at 25 uM after 24 hrs by fluorescence microscopy; type: cell-based
Outline: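 Cells were fixed in cold 4% formaldehyde for 15 min and stained with anti-β-catenin (mouse, 1:50), then an Alexa-conjugated secondary, with DAPI counterstain. Images were taken on a video-confocal microscope with a 60x objective.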

[12] = test system: HT-29; assay: Inhibition of Wnt signaling in human HT29 cells assessed as beta-catenin dephosphorylation at S33/37/T41 residues at 25 uM after 24 hrs by Western blot analysis; type: cell-based; outline: as §4
[13] = test system: HT-29; assay: Cell cycle arrest in human HT-29 cells assessed as reduction of cells in S phase at 25 uM after 24 hrs by flow cytometry; type: functional, cell-based
Outline: (§5)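 Exponentially growing HT-29 cells (1.5 × 10^5) were treated with the compounds for 24 h, then collected and fixed in ice-cold 70% ethanol. Fixed cells were treated with lysis buffer holding RNase A and 0.1% Triton X-100, stained with PI and analysed for DNA content by flow cytometry.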

[14] = test system: HT-29; assay: Cell cycle arrest in human HT-29 cells assessed as reduction of cells in G2/M phase at 25 uM after 24 hrs by flow cytometry; type: functional, cell-based; outline: as §5
[15] = test system: HT-29; assay: Inhibition of Wnt/beta-catenin signaling in human HT29 cells assessed as increase in p21 protein expression at 25 uM after 24 hrs by Western blot analysis; type: cell-based; outline: as §4
[16] = test system: HT-29; assay: Cell cycle arrest in human HT-29 cells assessed as accumulation of cells at G1 phase at 25 uM after 24 hrs by flow cytometry; type: functional, cell-based; outline: as §5
[17] = test system: HT-29; assay: Inhibition of Wnt/beta-catenin signaling in human HT29 cells assessed as increase in phosphorylated c-myc level at 25 uM after 24 hrs by Western blot analysis; type: cell-based; outline: as §4
[18] = test system: HT-29; assay: Inhibition of Wnt/beta-catenin signaling in human HT29 cells assessed as effect on c-myc mRNA expression at 25 uM after 24 hrs by quantitative real-time PCR assay; type: cell-based; outline: as §2
[19] = test system: HT-29; assay: Inhibition of Wnt/beta-catenin signaling in human HT29 cells assessed as downregulation of cyclin D1 protein expression at 25 uM after 24 hrs by Western blot analysis; type: cell-based; outline: as §4
[20] = test system: HT-29; assay: Inhibition of Wnt/beta-catenin signaling in human HT29 cells assessed as downregulation of cyclin B1 protein expression at 25 uM after 24 hrs by Western blot analysis; type: cell-based; outline: as §4
[21] = Antiproliferative activity against human fibroblasts after 72 hrs by MTT assay; type: cell-based, Fibroblast
[22] = test system: HT-29; assay: Inhibition of Wnt/beta-catenin signaling in human HT29 cells assessed as decrease in TCF4 mRNA expression at 25 uM after 24 hrs by quantitative real-time PCR assay; type: cell-based; outline: as §2
[23] = organism: Danio rerio; assay: Toxicity in zebrafish larvae assessed as mortality at 1 uM treated for 7 days; type: organism-based; conditions: in vivo, 168 h
Outline: (§6)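 Wild-type zebrafish larvae raised under standard conditions were exposed to compounds dissolved in E3 medium. The medium containing compound was renewed every day for 7 days. The read-out was survival rate (mortality) at the end of exposure.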

[24] = organism: Danio rerio; assay: Toxicity in zebrafish larvae assessed as mortality at 5 to 25 uM treated for 7 days; type: organism-based; conditions: in vivo, 168 h; outline: as §6
[25] = organism: Danio rerio; assay: Inhibition of Wnt/beta-catenin signaling in zebrafish larvae assessed as inhibition of Tcf/Lef transcriptional activity at 10 uM after 72 hrs by GFP reporter assay; type: functional, organism-based
Outline: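 TCF/LEF-GFP reporter zebrafish were exposed from 24 hours post-fertilization for 72 h, with compounds dissolved in E3 medium that was renewed daily. GFP in the head and intestine was imaged by fluorescence stereomicroscope at 8X, alongside bright-field images.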

Row | Compound | IC50 [1] [µM] | GI50 [2] [µM] | GI50 [3] [µM] | GI50 [4] [µM] | GI50 [5] [µM] | also measured
1 | CCCSc1nc(N)cc(OCc2ccccc2)n1 | 22.3 | 88.2 | 87.1 | 51 | 54.2 | 
2 | Cc1ccn2cc(-c3ccc([N+](=O)[O-])cc3)nc2c1 | 23.1 | > 100 |  | 62.4 |  | 
3 | Cc1ccc2nc(-c3ccc(N)cc3)cn2c1 | 52.6 | 82.9 | > 100 | > 100 | 65.2 | 
4 | Cc1ccn2cc(-c3ccc(N)cc3)nc2c1 | 42.2 | 93.6 |  | > 100 |  | 
5 | CC(C)Cn1c(SCc2ccccc2)nc(N)cc1=O | 30.7 | > 100 | 77 | 83.3 | 68 | 
6 | O=C1[C@H](Cc2ccc(O)cc2)N2C(=O)CCN(C(=O)NCc3ccccc3)[C@H]2CN1Cc1cccc2ccccc12 | 18.7 | 17.2 | 12.7 | 6.1 | 15.6 | inhibition [6]: Active; inhibition [7]: Active; inhibition [8]: Active
7 | Cc1cc(OCc2ccccc2)n2cc(-c3ccc([N+](=O)[O-])cc3)nc2n1 | 16.1 | > 100 | > 100 | 71 | 74.9 | 
8 | Nc1cc(=O)n(Cc2ccccc2)c(SCc2ccccc2)n1 | 54.3 | 100 | 97.8 | > 100 | 84.9 | 
9 | Cc1ccc2nc(-c3ccc(NC(=O)c4ccccc4C(=O)O)cc3)cn2c1 | 9.7 | > 100 | > 100 | > 100 | 90.7 | inhibition [6]: Active; inhibition [7]: Active; inhibition [9]: Active; inhibition [10]: inactive; inhibition [11]: Active; inhibition [12]: Active; inhibition [8]: Active
10 | Cc1ccc2nc(-c3ccc(N(Cc4ccccc4)Cc4ccccc4)cc3)cn2c1 | 19.5 | 37.6 |  | 60 |  | 
11 | Cc1cc(O)n2cc(-c3ccc([N+](=O)[O-])cc3)nc2n1 | 10.4 | 90.1 | > 100 | 38.9 | 87.6 | Activity [13]: inactive; Activity [14]: inactive; inhibition [6]: Active; inhibition [7]: Active; inhibition [15]: Active; Activity [16]: inactive; inhibition [9]: Active; inhibition [17]: Active; inhibition [10]: inactive; inhibition [18]: inactive; inhibition [19]: Active; inhibition [11]: Active; inhibition [20]: Active; inhibition [8]: Active; GI50 at 72 h [21]: > 100 µM; inhibition [22]: Active
12 | COc1cc(OC)n2cc(-c3ccc(NCc4ccccc4)cc3)nc2n1 | 34.6 | > 100 | > 100 | > 100 | > 100 | 
13 | Cc1ccc2nc(-c3ccc([N+](=O)[O-])cc3)cn2c1 | 6.2 | > 100 | > 100 | > 100 | > 100 | inhibition [6]: Active; inhibition [7]: Active; inhibition [10]: inactive; inhibition [11]: Active; inhibition [8]: Active
14 | Cc1ccc2nc(-c3ccc(NCc4ccccc4)cc3)cn2c1 | 11.1 | 8.8 | > 100 | 56.1 |  | Activity [13]: inactive; Activity [14]: inactive; inhibition [6]: Active; inhibition [7]: Active; inhibition [15]: Active; Activity [23]: Non-toxic; Activity [16]: inactive; inhibition [9]: Active; inhibition [17]: Active; inhibition [10]: inactive; inhibition [18]: inactive; inhibition [19]: Active; Activity [24]: Toxic; inhibition [12]: Active; inhibition [20]: Active; inhibition [8]: Active; GI50 at 72 h [21]: > 100 µM; inhibition [22]: Active
15 | O=C(Nc1cccc2cccnc12)c1ccc(N2C(=O)[C@@H]3[C@H](C2=O)[C@@H]2C=C[C@H]3C2)cc1 |  | > 100 | 95.4 | > 100 | 63.1 | inhibition [6]: Active; inhibition [7]: Active; inhibition [25]: Active; inhibition [8]: Active
16 | CC(C)COc1cc(N)nc(SCc2ccccc2)n1 | 72.2 | 40 | 60.8 | 18.7 | 54.5 | 
17 | COc1cc(OC)n2cc(-c3ccc([N+](=O)[O-])cc3)nc2n1 | 57.8 | > 100 | 35.9 | 36.6 | 70.6 | 
18 | CNc1ccc(-c2cn3c(OC)cc(OC)nc3n2)cc1 | 72.2 | > 100 | > 100 | > 100 | > 100 | 
19 | Nc1cc(OCc2ccccc2)nc(SCc2ccccc2)n1 | > 100 | 53.9 | 49 | 46.2 | 53.7 | 
20 | Cc1ccn2cc(-c3ccc(NCc4ccccc4)cc3)nc2c1 | 17.8 | 17.5 |  |  |  | GI50 at 72 h [21]: > 100 µM
21 | Cc1ccn2cc(-c3ccc(NC(=O)c4ccccc4C(=O)O)cc3)nc2c1 | > 100 | > 100 |  | > 100 |  | 
22 | COc1cc(OC)n2cc(-c3ccc(N)cc3)nc2n1 | 14.3 | > 100 | > 100 | > 100 | > 100 | 
23 | CC(=O)Nc1cc(=O)n(CC(C)C)c(SCc2ccccc2)n1 | 43 | 68.4 | 67.6 | 46.4 | 58.5 | 
24 | COc1cc(OC)n2cc(-c3ccc(N(Cc4ccccc4)Cc4ccccc4)cc3)nc2n1 | 67 | > 100 | > 100 | 7 | 61.9 | 
25 | CCCSc1nc(NC(C)=O)cc(OCc2ccccc2)n1 | 81.8 | 59.9 | 75.1 | 75.7 | 54.9 | 
26 | CC(=O)Nc1cc(OCC(C)C)nc(SCc2ccccc2)n1 | > 100 | 35.7 | 64.4 | 19.9 | 53.9 | 
27 | CC(=O)Nc1cc(OCc2ccccc2)nc(SCc2ccccc2)n1 | 46.2 | 65.8 | 42.9 | 35.2 | 40 | 
